Screens: PubChem, several laboratories
Only some compounds are listed: those with a hit (about 2.9% of all), similar ones and a draw of the others.
HEK293 NFkB inh: inhibitors of the PMA/ionomycin-induced NF-kB reporter in HEK293 cells | HEK-293 NF-kB luciferase reporter, luminescence | inhibition, % at 3 µM | 62,000 tested, 0.21% active | AID 465;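 active means inhibition above the mean of all tested compounds plus 3 SD, cut at about 40% in these data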;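 further: 0% = stimulated DMSO wells and 100% = 10 µM reference inhibitor 5653914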
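System – HEK-293 cells with stable firefly luciferase reporter driven by four HIV NF-kB elements · Doses – one dose, 3 µM · Schedule – 1 h compound pre-incubation, 16 h PMA/ionomycin at 37 °C · Technique – luminescence from luciferase substrate reagent · Measure – percent inhibition normalized per plate to DMSO and reference-inhibitor controls · Replicates – tested once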
SF1 activator: activates the human nuclear receptor SF-1. 65,000 tested, 1.9% active. AID 522. Q13285. activation, % at 10 µM. CHO-K1 Gal4-SF-1 LBD luciferase reporter; % increase over DMSO SF-1-specific signal;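 active means activation above the mean activation of all tested compounds plus 3 SD, cut at about 50% in these data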
Target sequence (Q13285 whole entry, looked up, the tested form may be a part): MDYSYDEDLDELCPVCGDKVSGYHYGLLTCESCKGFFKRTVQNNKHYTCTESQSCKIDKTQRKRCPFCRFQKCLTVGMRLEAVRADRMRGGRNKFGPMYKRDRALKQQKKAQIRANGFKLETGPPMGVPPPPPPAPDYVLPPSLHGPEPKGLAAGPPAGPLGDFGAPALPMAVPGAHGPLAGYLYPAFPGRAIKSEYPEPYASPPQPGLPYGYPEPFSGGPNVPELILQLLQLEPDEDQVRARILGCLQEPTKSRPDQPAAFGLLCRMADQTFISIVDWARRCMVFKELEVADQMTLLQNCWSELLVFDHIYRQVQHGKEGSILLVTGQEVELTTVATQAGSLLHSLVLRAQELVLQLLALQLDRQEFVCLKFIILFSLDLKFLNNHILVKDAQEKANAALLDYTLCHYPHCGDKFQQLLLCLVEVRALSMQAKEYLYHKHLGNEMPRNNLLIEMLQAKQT
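Assay system – CHO-K1 cells with Gal4–hSF-1 LBD chimera plus Gal4-driven luciferase · Quantity – 4,000 cells per well · Times – compound added 1 h post-seeding, 20 h exposure at 37 °C, 5% CO2 · Measured by – luciferase light emission · Benchmarks – DMSO and mock-transfected background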
Jurkat viability: cytotoxic compounds reducing Jurkat cell viability; Jurkat E6.1 viability, ATP luminescence, 48 h; inhibition, % at 4 µM; 56,000 tested, 1.2% active; AID 463;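 active means inhibition above the mean inhibition of all tested compounds plus 3 SD, cut at about 28% in these data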
RORA act: activates the human nuclear receptor RORA | P35398 | CHO-K1 Gal4-RORA LBD luciferase reporter, luminescence; percent increase over mock-subtracted basal signal | activation, % at 10 µM | 65,000 tested, 1.5% active | AID 560;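 active means activation above the mean of all tested compounds plus 3 SD, cut at about 49% in these data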;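 further: 0% = DMSO-treated RORA cells and 100% = added signal equal to DMSO minus mock-transfected cells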
MT1-MMP txn act: MT1-MMP promoter transcription activation. HT1080 MT1-MMP promoter luciferase reporter, luminescence, overnight; active compounds read high. 86,000 tested, 0.16% active. activation factor at 10 µM. AID 750;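 active means activation factor of at least 2 for MT1-MMP transcription at 10 µM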
* hit, by the source's call; . = not tested or not shown.

SMILES | HEK293 NFkB inh | SF1 activator | Jurkat viability | RORA act | MT1-MMP txn act
C=CCOc1cccc(C2c3c(oc4ccc(F)cc4c3=O)C(=O)N2CCCN2CCOCC2)c1 (centres undefined) | 0 | 3 | -2 | 11 | 1
Nc1ccc(C(=O)OCc2nc3c(ccc4ccccc43)[nH]2)cc1 | . | . | . | . | 2.5*
O=C(C1CC1)N1CCC(c2nc(-c3ccc(S(=O)(=O)NCC4CCCO4)cc3)no2)CC1 (centres undefined) | 26 | -6 | 52* | 0 | 1
Cc1occc1C(=O)Nc1sc2c(c1C(N)=O)CCCCC2 | 2 | 58* | 2 | 27 | 1.4
COc1cc(NS(=O)(=O)c2ccc3c(c2)oc(=O)n3C)cc(OC)c1OC | 5 | 18 | 40* | 9 | 1
CCN(CC)c1ccc(-n2cc3c(=O)n(C)c(=O)n(C)c3c2)cc1 | 8 | 56* | -4 | 6 | 1.2
Cc1ccc(N2C(=O)c3ccc(N)cc3C2=O)cc1 | -26 | 47 | -3 | 55* | 1.9
Cc1ccc(C2CC(c3ccco3)n3ncnc3N2)cc1 (centres undefined) | . | . | . | . | 1.1
Cc1nn(-c2nc3ccccc3s2)c(N)c1-c1ccccc1 | -45 | 60* | 8 | 43 | 0.7
COc1ccccc1S(=O)(=O)Cc1ccc(C(=O)N2CCN(c3cccc(Cl)c3)CC2)o1 | 17 | 19 | 81* | 40 | 1
CN1C(=O)CSc2ccc(NC(=O)N3CCN(c4ccccn4)CC3)cc21 | 7 | -17 | 4 | -19 | 0.9
COCCCn1c(C)nc2c(c1=O)c1nc3ccccc3nc1n2CCc1ccccc1 | . | -7 | . | 5 | 0.9
Cc1ccc(C(=O)N2CCN(c3ccccc3)CC2)cc1C | 7 | 11 | 4 | 21 | 1.2
CC(=O)c1ccc(-c2nc3c4ccccc4ccn3c2C(C)=O)o1 | 89* | -9 | 1 | 0 | 1
COc1ccc(NS(=O)(=O)c2cc(OC)ccc2NC(=O)c2cc(C)oc2C)cc1 | 38 | 0 | 94* | 20 | 0.4
COC(=O)c1sc(NC(=O)c2cnccn2)c(C(=O)OC)c1C | 15 | 2 | 6 | 1 | 1.2
COc1ccc(NC(=O)NCCN2C(=O)C3C4C=CC(C4)C3C2=O)cc1 (centres undefined) | 9 | 30 | -7 | 66* | 1.5
CC(C)OCCCN1C(=O)c2[nH]nc(-c3ccccc3O)c2C1c1cccc(Cl)c1 (centres undefined) | 7 | 7 | 8 | 5 | 1.3
O=C(CCCn1nnc(-c2cccnc2)n1)c1ccc(F)cc1 | 0 | 13 | 1 | -4 | 1.1
c1ccc2c(CCNc3ncnc4nc[nH]c34)c[nH]c2c1 | 7 | 16 | 88* | 47 | .
CN(C)C(=O)c1c(NC(=O)c2ccco2)sc2c1CCCCC2 | . | . | . | . | 1.5
Brc1ccc(C2=Nn3c(nnc3-c3n[nH]c4c3CCC4)SC2)cc1 | 32 | -9 | 79* | -16 | 0.5
Clc1nc2sccn2c1/C=N/n1cnc2ccccc21 | -7 | 40 | . | 52* | 1.2
O=C(CSc1ncn[nH]1)c1ccc2c(c1)OCCO2 | 11 | 24 | 3 | 16 | 1.4
CC(C)Oc1ccc(/C(O)=C2/C(=O)C(=O)N(CCCN3CCOCC3)C2c2ccncc2)cc1 (centres undefined) | 9 | -2 | 6 | -4 | 1.2
SMILES | HEK293 NFkB inh | SF1 activator | Jurkat viability | RORA act | MT1-MMP txn act
COc1cccc(C2=CC(c3cccc(OC)c3OC(F)F)n3nnnc3N2)c1 (centres undefined) | -5 | 5 | 7 | 29 | 0.9
CCCn1c(NC(=O)c2ccccc2)nc2ccccc21 | -8 | 12 | 22 | 22 | 1.3
Cc1ccc2c(c1)C(N1CCCC1=O)CC(c1ccco1)N2 (centres undefined) | -28 | 58* | 7 | 52* | 0.2
O=C(O)c1ccc(COc2ccc(CO)cc2Cl)cc1 | -8 | 37 | 4 | 5 | 1.7
O=C(CN1CCOCC1)Nc1nc(-c2ccc3c(c2)CCN3S(=O)(=O)c2ccccc2)cs1 | 12 | -3 | 4 | 20 | 1
CC1CCC(NC(=O)Cn2c(=O)[nH]c3ccsc3c2=O)CC1 (centres undefined) | 3 | 47 | . | 51* | 1.7
Cc1nc2sc(C(c3ccco3)N3CCc4ccccc4C3)c(O)n2n1 (centres undefined) | 11 | -14 | 5 | -24 | 1.2
O=C(COc1ccccc1)Nc1nccs1 | . | . | . | . | 1.3
COC(=O)c1c(NC(=O)c2ccoc2C)sc2c1CCC2 | 6 | -11 | 5 | -4 | 1.2
Cc1cc(C(=O)CSc2nnnn2C)c(C)n1-c1cccc(F)c1 | -34 | 53* | 5 | 16 | 1.4
Cc1cc2ccccc2c(=O)n1CC(=O)N(C)c1ccc(F)cc1 | 21 | -9 | -5 | -3 | 1.2
Cc1occc1C(=O)Nc1cc(C(C)(C)C)on1 | -40 | 19 | 14 | 64* | 0.9
CCCCC(=O)Nc1ccc(C(=O)Nc2ccc3c(c2)OCO3)cc1 | 5 | 51* | -6 | 60* | 1.2
c1ccc(-c2onc3cc4c(cc23)OCCO4)cc1 | -25 | 28 | 9 | 74* | 1.6
O=C(Cc1ccc(Br)cc1)c1ccc(O)cc1O | -15 | 84* | 2 | 37 | 1.5
CC(=O)Nc1nc(-c2cccs2)cs1 | 3 | 3 | 4 | 16 | 1.4
CCOc1cc(-c2nnc(-c3ccco3)o2)cc(OCC)c1OCC | 19 | -5 | -5 | -11 | 1
Cc1ccccc1-c1noc(-c2cccs2)n1 | 2 | 53* | 6 | 39 | 1.4
O=C(Nc1sc2c(c1C(=O)O)CCCCC2)c1ccco1 | -54 | 57* | 2 | 62* | 0.9
CCOc1ccc(N(CC(=O)Nc2ccc(C)c(C)c2)S(=O)(=O)c2c(C)noc2C)cc1 | 20 | -7 | 16 | 44 | 1
Cc1ccc(C2/C(=C(/O)c3cnn(-c4ccccc4)c3C)C(=O)C(=O)N2CCN2CCOCC2)o1 (centres undefined) | . | 54* | . | 22 | 1.2
Clc1ccc(-n2ncc3c(NCCN4CCOCC4)ncnc32)cc1 | 4 | -7 | -4 | -20 | 1
O=C(NCCN1CCOCC1)c1cc2sccc2n1Cc1ccc(Cl)cc1 | 12 | 6 | -1 | -12 | 1.1
O=C1CN(c2nc3ccccc3n3cnnc23)CC(=O)N1CCc1ccccc1 | -2 | 10 | 3 | 27 | 1.1
O=C(Nc1cccnc1)c1noc2c1CCCC2 | 2 | 26 | 11 | 49* | 1.4
SMILES | HEK293 NFkB inh | SF1 activator | Jurkat viability | RORA act | MT1-MMP txn act
CCCCNC(=O)c1cc(-c2ccc(F)cc2)on1 | -50 | 47 | 16 | 72* | 1.4
Cc1ccc(C2Nc3ccccc3C(=O)N2Cc2ccco2)cc1 (centres undefined) | -4 | -5 | 6 | 6 | 1.3
CCOC(=O)c1ccc(NS(=O)(=O)N2CCCCCC2)cc1 | 5 | 24 | -4 | 49* | 1.3
O=C(Nc1cccc2cccnc12)c1cccnc1 | 8 | 7 | -4 | 16 | 1.2
Cc1c(C(=O)Nc2nnc(C(F)(F)F)s2)oc2ccccc12 | -6 | 41 | 1 | -13 | 1.3
O=C1CN(C(=O)OCc2ccccc2)c2ccccc2N1 | -10 | 47 | . | 51* | 1.4
O=c1c2c3c(sc2nc2n1CCCC2)CCCCC3 | . | . | . | . | 1.7
CCCc1cc(=O)n2[nH]c(-c3ccc(Br)cc3)cc2n1 | -36 | 112* | -6 | 38 | 1.6
Cn1nnnc1SCC(=O)Nc1ccccc1N1CCOCC1 | 21 | -14 | 7 | 16 | 1
Cc1nn(C/C(C#N)=N\O)c(C)[n+]1N | 14 | 1 | 0 | 8 | 1
Oc1c(C=Nc2cccnc2)sc2ccccc12 | . | 5 | . | -3 | 1.4
COc1ccccc1-n1nnnc1SCc1cc2c(cc1Br)OCO2 | 0 | 7 | 3 | -14 | 1.1
CCCCOc1ncnc2c1[nH]c1ccc(F)cc12 | 19 | -50 | 61* | -70 | 1.1
